Results on ten molecules are retold here after ChEMBL document CHEMBL4270665, “Biodegradable Amphipathic Peptide Hydrogels as Extended-Release System for Opioid Peptides” (J Med Chem, 2018).

Active and inactive are the calls of the source. Non-standard residues stand in square brackets, D forms with d. Residues, ends and D or L forms follow the SMILES beside them. Dmt = Cc1cc(O)cc(C)c1C[C@H](N)C(=O)O; β3hF = N[C@H](CC(=O)O)Cc1ccccc1

In data set [1] the test system is Mus musculus. As to the kind of experiment: Antinociceptive activity in CD1 mouse assessed as increase in tail-flick latency at 0.56 umol, sc co-formulated with H-Phe-Gln-Phe-Gln-Phe-Lys-NH2 measured up to 72 hrs post dose. The format is functional, organism-based. Put shortly:
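Mice received peptide (0.56 μmol/mouse) co-formulated with hydrogelator at 2% (v/w), sc in 150 μL per mouse. Controls were hydrogelator alone or saline. Radiant-heat tail-flick test read as %MPE over time, with AUC calculated. 6−8 mice per group, mean ± SEM. Two-way ANOVA with Bonferroni post hoc test.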
(In general: Hot-plate and tail-flick tests time the reaction to a heat stimulus.)

The test system of data set [2] is Mus musculus. As to the kind of experiment: Antinociceptive activity in CD1 mouse assessed as increase in tail-flick latency at 5.6 umol/kg, sc measured up to 7 hrs post dose. It counts as functional, organism-based.
Data set [3] deals with T1, Mu-type opioid receptor (Homo sapiens, UniProt P35372). Nature of the data set: Agonist activity at human MOR expressed in human U2OS cells co-expressing enzyme acceptor-tagged beta-arrestin2 fusion protein assessed as induction of beta-arrestin2 recruitment preincubated for 90 mins measured by PathHunter assay. It counts as functional, cell-based.
T1 sequence (P35372 whole entry, the tested form may be a part): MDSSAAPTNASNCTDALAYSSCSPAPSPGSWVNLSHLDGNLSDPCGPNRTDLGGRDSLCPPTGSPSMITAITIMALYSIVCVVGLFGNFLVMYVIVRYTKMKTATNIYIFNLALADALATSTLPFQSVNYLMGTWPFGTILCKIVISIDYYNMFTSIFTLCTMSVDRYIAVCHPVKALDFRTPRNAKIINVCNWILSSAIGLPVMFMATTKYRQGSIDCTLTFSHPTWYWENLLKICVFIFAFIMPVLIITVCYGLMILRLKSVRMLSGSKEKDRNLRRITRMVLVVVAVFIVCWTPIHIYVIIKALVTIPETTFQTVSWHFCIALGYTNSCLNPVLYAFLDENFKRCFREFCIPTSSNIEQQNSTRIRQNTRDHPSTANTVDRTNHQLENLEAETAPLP
Data set [4] deals with T1, Mu-type opioid receptor. Nature of the data set: Agonist activity at human MOR expressed in CHO cell membranes after 60 mins by [35S]GTPgammaS binding assay. It counts as functional. Put shortly: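 Membranes from CHO cells stably expressing human MOR; agonist-stimulated [35S]GTPγS binding. Potency given as EC50 and efficacy (full or partial agonism) measured at human MOR.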
In general terms: Binding of GTPγS marks nucleotide exchange on a G protein.

The target of data set [5] is T1, Mu-type opioid receptor. Nature of the data set: Displacement of [3H]DAMGO from human MOR expressed in CHO cell membranes after 60 mins by liquid scintillation counting.
Data set [6] deals with Mus musculus. Nature of the data set: Antinociceptive activity in sc dosed CD1 mouse assessed as increase in tail-flick latency measured up to 24 hrs post dose. The format is functional, organism-based.
Data set [7] has as its system Mus musculus. As to the kind of experiment: Antinociceptive activity in CD1 mouse assessed as increase in tail-flick latency at 0.58 umol/kg, sc co-formulated with H-Phe-Glu-Phe-Gln-Phe-Lys-NH2 measured up to 72 hrs post dose. It counts as functional, organism-based.
Data set [8] relates to Mus musculus. As to the kind of experiment: Antinociceptive activity in sc dosed CD1 mouse assessed as increase in tail-flick latency measured up to 3 hrs post dose. The format is functional, organism-based.
Data set [9] can be described thus: Half life in human plasma at 9 uM at 37 degC by LC-MS analysis. It counts as ADME, cell-free. Put shortly:
(§1)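 Peptides were incubated in human plasma at 37 °C, and samples were collected at different time points. Half-life was calculated from the degradation profile. Major metabolites were identified by LC−MS analysis of the collected samples.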

For data set [10], the system named is Mus musculus. Nature of the data set: Antinociceptive activity in CD1 mouse assessed as increase in tail-flick latency at 3.9 umol/kg, sc measured up to 3 to 4 hrs post dose. It counts as functional, organism-based. In short, it runs like this:
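Radiant heat tail-flick test on an analgesiometer after subcutaneous injection of solutions in mice. Doses were 3.0, 3.9, 4.2 or 6.8 μmol/kg, with saline as control. Response was expressed as %MPE over time and AUC was calculated. Groups were 6−8 mice, reported as mean ± SEM, with two-way ANOVA and Bonferroni post hoc test.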

Data set [11] in a line: Prodrug conversion in human plasma assessed as H-Dmt-DArg-Phe-Phe-Gln-OH metabolite formation at 9 uM after 30 to 45 mins by LC-MS analysis. The format is ADME, cell-free.
The subject of data set [12] is Mus musculus. As to the kind of experiment: Antinociceptive activity in sc dosed CD1 mouse assessed as increase in tail-flick latency measured up to 72 hrs post dose. The format is functional, organism-based. In short, it runs like this: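 Radiant heat tail-flick test in mice after subcutaneous injection of 150 μL per mouse. The peptide (0.56 μmol/mouse) was given coformulated with hydrogelator (2% v/w) or conjugated as a biogel (2% v/w). Hydrogelator alone and saline served as controls. Latency was followed as %MPE over time with AUC calculated. Groups were 6−8 mice, reported as mean ± SEM, with two-way ANOVA and Bonferroni post hoc test.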

The nature of data set [13]: Prodrug conversion in human plasma assessed as H-Dmt-DArg-Phe-Phe-Gln-Phe-Gln-OH metabolite formation at 9 uM after 30 to 45 mins by LC-MS analysis. The format is ADME, cell-free. Put shortly: as §1
Data set [14] can be described thus: Prodrug conversion in human plasma assessed as H-Dmt-DArg-Phe-OH metabolite formation at 9 uM after 30 to 45 mins by LC-MS analysis. It counts as ADME, cell-free. In short, it runs like this: as §1
Data set [15] relates to Mus musculus. As to the kind of experiment: Antinociceptive activity in CD1 mouse assessed as increase in tail-flick latency at 14 umol/kg, sc measured up to 96 hrs post dose relative to control. It counts as functional.
In data set [16] the test system is Mus musculus. As to the kind of experiment: Antinociceptive activity in CD1 mouse assessed as increase in tail-flick latency at 6.8 umol/kg, sc measured up to 8 hrs post dose. It counts as functional, organism-based. Put shortly:
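Peptide given as a solution, sc, with a saline control group. Radiant-heat tail-flick test read as %MPE over time, with AUC of the time curves calculated. 6−8 mice per group, mean ± SEM. Two-way ANOVA with Bonferroni post hoc test.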

In data set [17] the test system is Mus musculus. As to the kind of experiment: Antinociceptive activity in CD1 mouse assessed as increase in tail-flick latency at 0.30 umol, sc co-formulated with H-Phe-Glu-Phe-Gln-Phe-Lys-NH2 measured up to 72 hrs post dose. The format is functional, organism-based.
Data set [18] has as its system Mus musculus. Nature of the data set: Antinociceptive activity in CD1 mouse assessed as increase in tail-flick latency at 1.8 umol/kg, sc measured after 4 hrs post dose. It counts as functional, organism-based.

`Cc1cc(O)cc(C)c1C[C@H](N)C(=O)N[C@H](CCCNC(=N)N)C(=O)N[C@@H](Cc1ccccc1)C(=O)N[C@@H](Cc1ccccc1)C(N)=O`: the outcome in the data set with Mus musculus [1] and in the data set on Mus musculus [2] was Active. Further, the result on Mu-type opioid receptor [3] was inactive. For the same molecule, the EC50 on Mu-type opioid receptor [4] is 0.19 nM. Moreover, on Mu-type opioid receptor [5], the Ki came to 0.037 nM.

As to `Cc1cc(O)cc(C)c1C[C@H](N)C(=O)N[C@H](CCCCN)C(=O)N[C@@H](Cc1ccccc1)C(=O)N[C@@H](Cc1ccccc1)C(=O)N[C@@H](CCC(N)=O)C(=O)N[C@@H](Cc1ccccc1)C(=O)N[C@@H](CCC(N)=O)C(=O)N[C@@H](Cc1ccccc1)C(=O)N[C@@H](CCCCN)C(N)=O` (H-[Dmt][dK]FFQFQFK-NH2), in the data set on Mus musculus [6], the outcome was Active. Besides, the Ki at Mu-type opioid receptor [5] was 5 to 141 nM.

Take `Cc1cc(O)cc(C)c1C[C@H](N)C(=O)N[C@H](CCCNC(=N)N)C(=O)N[C@@H](Cc1ccccc1)C(=O)N[C@@H](Cc1ccccc1)C(=O)N[C@@H](CCC(N)=O)C(=O)N[C@H](CC(=O)N[C@@H](Cc1ccccc1)C(=O)N[C@@H](CCC(N)=O)C(=O)N[C@@H](Cc1ccccc1)C(=O)N[C@@H](CCCCN)C(N)=O)Cc1ccccc1` (H-[Dmt][dR]FFQ[β3hF]FQFK-NH2): the outcome in the data set with Mus musculus [7] and in the data set with Mus musculus [8] was inactive. In data set [9], this molecule had a half-life at 9 µM of 123 min. Besides, the Ki at Mu-type opioid receptor [5] lay within 5 to 141 nM.

`Cc1cc(O)cc(C)c1C[C@H](N)C(=O)N[C@H](CCCNC(=N)N)C(=O)N[C@@H](Cc1ccccc1)C(=O)N[C@@H](Cc1ccccc1)C(=O)N[C@@H](CCC(N)=O)C(=O)N[C@@H](Cc1ccccc1)C(=O)N[C@@H](CCC(N)=O)C(=O)O`: in the data set with Mus musculus [10], the outcome was Active. Moreover, the midpoint of the response on Mu-type opioid receptor [4], the EC50, lay at 47.5 nM. Also, the Ki on Mu-type opioid receptor [5] was 6.16 nM.

Take `Cc1cc(O)cc(C)c1C[C@H](N)C(=O)N[C@H](CCCNC(=N)N)C(=O)N[C@@H](Cc1ccccc1)C(=O)N[C@@H](Cc1ccccc1)C(=O)N[C@@H](CCC(N)=O)C(=O)N[C@@H](Cc1ccccc1)C(=O)N[C@@H](CCC(N)=O)C(=O)N[C@@H](Cc1ccccc1)C(=O)N[C@@H](CCCCN)C(N)=O` (H-[Dmt][dR]FFQFQFK-NH2): the Drug metabolism result in data set [11], in data set [13] and in data set [14] was “Metabolite_Detected” throughout. The result in the data set on Mus musculus [12] was Active. The half-life at 9 µM in data set [9] came out at 16 min.

Take `Cc1cc(O)cc(C)c1C[C@H](N)C(=O)N1CCC[C@H]1C(=O)N[C@@H](Cc1ccccc1)C(=O)N[C@@H](Cc1ccccc1)C(N)=O`: the result at Mu-type opioid receptor [3] was inactive. Further, the MPE in the data set on Mus musculus [15] is below 80%. The EC50 on Mu-type opioid receptor [4] is 0.1 to 0.86 nM.

Regarding `Cc1cc(O)cc(C)c1C[C@H](N)C(=O)N[C@H](CCCNC(=N)N)C(=O)N[C@@H](Cc1ccccc1)C(=O)O`, the outcome with Mus musculus [16] was Active. Moreover, the midpoint of the response at Mu-type opioid receptor [4], the EC50, lay at 3.67 nM. At Mu-type opioid receptor [5], this molecule yielded a Ki of 0.52 nM.

As to `N=C(N)NCCC[C@@H](NC(=O)[C@@H](N)Cc1ccc(O)cc1)C(=O)N[C@@H](Cc1ccccc1)C(=O)N[C@@H](Cc1ccccc1)C(=O)N[C@@H](CCC(N)=O)C(=O)N[C@@H](Cc1ccccc1)C(=O)N[C@@H](CCC(N)=O)C(=O)N[C@@H](Cc1ccccc1)C(=O)N[C@@H](CCCCN)C(N)=O`, in data set [9], the half-life at 9 µM was 18 min.

Turning to `Cc1cc(O)cc(C)c1C[C@H](N)C(=O)N[C@H](CCCCN)C(=O)N[C@@H](Cc1ccccc1)C(=O)N[C@@H](Cc1ccccc1)C(=O)N[C@@H](CCC(=O)O)C(=O)N[C@@H](Cc1ccccc1)C(=O)N[C@@H](CCC(N)=O)C(=O)N[C@@H](Cc1ccccc1)C(=O)N[C@@H](CCCCN)C(N)=O` (H-[Dmt][dK]FFEFQFK-NH2), in the data set with Mus musculus [6], the result was Active. This molecule gave a Ki at Mu-type opioid receptor [5] of 5 to 141 nM.

Take `Cc1cc(O)cc(C)c1C[C@H](N)C(=O)N[C@H](CCCNC(=N)N)C(=O)N[C@H]1Cc2ccccc2CN(CCC(N)=O)C1=O`: the outcome in the data set with Mus musculus [17] and in the data set with Mus musculus [18] was Active. The result on Mu-type opioid receptor [3] was inactive.

Usually EC50 stands for the midpoint of the concentration-response curve. By Ki is commonly meant a dissociation constant, usually derived from enzyme kinetics or from competition with a known ligand. Read a low Ki as higher affinity. As usually defined, the half-life is the time needed for the level to fall by half in the phase considered. High values mean slow loss, low ones fast loss.
